Reference: ChEMBL document CHEMBL1141138, “A novel immunostimulator, N-[alpha-O-benzyl-N-(acetylmuramyl)-L-alanyl-D-isoglutaminyl]-N6-trans-(m-nitrocinnamoyl)-L-lysine, and its adjuvancy on the hepatitis B surface antigen” (J Med Chem, 2005)
Where “and” joins values, the source holds several entries; their conditions need not be identical. Identical values can stand only once.

Legend:
[1] = system: P815; assay: In vitro stimulatory effect on increased rate of allogenic CTL cytotoxicity on P815 cells mediated by BMDC in presence of LPS; type: functional, Mus musculus
Summary of the method: (§1)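 BALB/c (H-2d) BMDCs were pretreated with compound ±LPS for 24 h, then cocultured in quadruplicate with C57BL/6J (H-2b) splenocytes. Effectors harvested on day 6 were set to 5 × 10^5 cells and incubated with 1 × 10^4 P815 (H-2d) targets for 5 h. LDH release was read at OD450. Specific release = (E−S)/(M−S)×100; maximum release used 1% Triton X-100.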

[2] = organism: Mus musculus; assay: Effect of compound (10e-6 mol/L) on rate of proliferation of murine splenocytes in presence of concanavalin A compared to control; type: functional
Summary of the method: (§2)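 Normal murine splenocytes were exposed to compound with or without concanavalin A (2 μg/mL) for 72 h. Proliferation was read by MTT as OD570. Increased rate (%) was taken versus the matching control without or with ConA. Mean ± SD.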

[3] = organism: Mus musculus; assay: Effect of compound (10e-6 mol/L) on rate of proliferation of murine splenocytes in absence of concanavalin A compared to control; type: functional; summary of the method: as §2
[4] = system: P815; assay: In vitro stimulatory effect on specific release of allogenic CTL cytotoxicity on P815 cells mediated by BMDC in presence of LPS; type: functional, Mus musculus; summary of the method: as §1
[5] = system: P815; assay: In vitro stimulatory effect on increased rate of allogenic CTL cytotoxicity on P815 cells mediated by BMDC in absence of LPS; type: functional, Mus musculus; summary of the method: as §1
[6] = system: P815; assay: In vitro stimulatory effect on specific release of allogenic CTL cytotoxicity on P815 cells mediated by BMDC in absence of LPS; type: functional, Mus musculus; summary of the method: as §1
[7] = system: P388; assay: Increased inhibitory ratio against P388 mice tumor cells compared to control; type: functional, Mus musculus
Summary of the method: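 Thioglycollate-elicited peritoneal macrophages from C57BL/6J mice (harvested 3 days after ip TG) were coincubated with P388 leukemia cells and compound for 72 h. P388 with compound alone served as the toxicity control. Surviving tumor cells were read by MTT at 570 nm, reference 630 nm. The inhibitory ratio was taken versus control.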

[8] = system: Mus musculus; assay: Effect (10 mg/kg/day*7 days, i.v.) on cyclophosphamide (CY, i.p.) treated mice (immunosuppressed animal model) assessed by CD4+/CD8+ ratio in peripheral blood mononuclear cells; type: functional
Summary of the method: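 Male C57BL/6J mice given cyclophosphamide 30 (mg/kg)/day ip for 5 consecutive days, then randomized and dosed iv for 7 consecutive days. PBMCs collected on day 8; ratio of CD3+CD4+ to CD3+CD8+ T cells measured by flow cytometry (CD4-FITC, PE anti-CD8 staining). n = 3.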

[9] = In vivo toxicity (100 mg/kg) is assessed as increase in mass index of mice thymus cells relative to control (44.1+/-5.13); type: organism-based; conditions: mouse
[10] = system: Mus musculus; assay: Effect (2.0 mg/kg/day*7 days, i.v.) on cyclophosphamide (CY, i.p.) treated mice (immunosuppressed animal model) assessed by CD4+/CD8+ ratio in peripheral blood mononuclear cells; type: functional
[11] = Effect of compound (10e-7 mol/L) on secretion of Interleukin-2 treated with bone marrow-derived dendritic cells in absence of lipopolysaccharide; type: functional, Mus musculus
Summary of the method: (§3)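 BMDCs came from BALB/c bone marrow adherent cells grown with IL-4 and GM-CSF (10 ng/mL each); half the medium was renewed every other day. On day 5 cells were preincubated with compound for 30 min, then held ±LPS (1.0 μg/mL) for 48 h. Supernatant IL-2 and IL-12 (pg/mL) were measured by sandwich ELISA. Detection limits were 15.0 and 7.8 pg/mL.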

[12] = organism: Mus musculus; assay: Effect of compound (10e-7 mol/L) on rate of proliferation of murine splenocytes in presence of concanavalin A compared to control; type: functional; summary of the method: as §2
[13] = Effect of compound (10e-6 mol/L) on secretion of Interleukin-2 treated with bone marrow-derived dendritic cells in absence of lipopolysaccharide; type: functional, Mus musculus; summary of the method: as §3
[14] = Effect of compound (10e-8 mol/L) on secretion of Interleukin-2 treated with bone marrow-derived dendritic cells in presence of lipopolysaccharide; type: functional, Mus musculus; summary of the method: as §3
[15] = Effect of compound (10e-8 mol/L) on secretion of Interleukin-12 treated with bone marrow-derived dendritic cells in presence of lipopolysaccharide; type: functional, Mus musculus; summary of the method: as §3
[16] = Effect of compound (10e-7 mol/L) on secretion of Interleukin-12 treated with bone marrow-derived dendritic cells in presence of lipopolysaccharide; type: functional, Mus musculus; summary of the method: as §3
[17] = In vivo toxicity (500 mg/kg) is assessed as mass index in mice spleen cells; type: organism-based; conditions: mouse
[18] = organism: Mus musculus; assay: Effect of compound (10e-9 mol/L) on rate of proliferation of murine splenocytes in absence of concanavalin A compared to control; type: functional; summary of the method: as §2
[19] = In vivo toxicity (500 mg/kg) is assessed as mass index in mice thymus cells; type: organism-based; conditions: mouse
[20] = In vivo toxicity (100 mg/kg) is assessed as mass index in mice thymus cells; type: organism-based; conditions: mouse
[21] = Effect of compound (10e-7 mol/L) on secretion of Interleukin-2 treated with bone marrow-derived dendritic cells in presence of lipopolysaccharide; type: functional, Mus musculus; summary of the method: as §3
[22] = Effect of compound (10e-6 mol/L) on secretion of Interleukin-12 treated with bone marrow-derived dendritic cells in absence of lipopolysaccharide; type: functional, Mus musculus; summary of the method: as §3
[23] = Effect of compound (10e-7 mol/L) on secretion of Interleukin-12 treated with bone marrow-derived dendritic cells in absence of lipopolysaccharide; type: functional, Mus musculus; summary of the method: as §3
[24] = organism: Mus musculus; assay: Effect of compound (10e-8 mol/L) on rate of proliferation of murine splenocytes in absence of concanavalin A compared to control; type: functional; summary of the method: as §2
[25] = system: Mus musculus; assay: Effect (0.5 mg/kg/day*7 days, i.v.) on cyclophosphamide (CY, i.p.) treated mice (immunosuppressed animal model) assessed by CD4+/CD8+ ratio in peripheral blood mononuclear cells; type: functional
[26] = organism: Mus musculus; assay: Effect of compound (10e-8 mol/L) on rate of proliferation of murine splenocytes in presence of concanavalin A compared to control; type: functional; summary of the method: as §2
[27] = Effect of compound (10e-8 mol/L) on secretion of Interleukin-12 treated with bone marrow-derived dendritic cells in absence of lipopolysaccharide; type: functional, Mus musculus; summary of the method: as §3
[28] = organism: Mus musculus; assay: Effect of compound (10e-7 mol/L) on rate of proliferation of murine splenocytes in absence of concanavalin A compared to control; type: functional; summary of the method: as §2
[29] = In vivo toxicity (500 mg/kg) is assessed as increase in mass index of mice spleen cells relative to control (56.4+/-11.5); type: organism-based; conditions: mouse
[30] = Effect of compound (10e-6 mol/L) on secretion of Interleukin-12 treated with bone marrow-derived dendritic cells in presence of lipopolysaccharide; type: functional, Mus musculus; summary of the method: as §3
[31] = Effect of compound (10e-9 mol/L) on secretion of Interleukin-2 treated with bone marrow-derived dendritic cells in presence of lipopolysaccharide; type: functional, Mus musculus; summary of the method: as §3
[32] = Effect of compound (10e-6 mol/L) on secretion of Interleukin-2 treated with bone marrow-derived dendritic cells in presence of lipopolysaccharide; type: functional, Mus musculus; summary of the method: as §3
[33] = organism: Mus musculus; assay: Effect of compound (10e-9 mol/L) on rate of proliferation of murine splenocytes in presence of concanavalin A compared to control; type: functional; summary of the method: as §2
[34] = In vivo toxicity (100 mg/kg) is assessed as increase in mass index of mice spleen cells relative to control (56.4+/-11.5); type: organism-based; conditions: mouse
[35] = Effect of compound (10e-8 mol/L) on secretion of Interleukin-2 treated with bone marrow-derived dendritic cells in absence of lipopolysaccharide; type: functional, Mus musculus; summary of the method: as §3
[36] = Effect of compound (10e-9 mol/L) on secretion of Interleukin-12 treated with bone marrow-derived dendritic cells in presence of lipopolysaccharide; type: functional, Mus musculus; summary of the method: as §3
[37] = In vivo toxicity (100 mg/kg) is assessed as mass index in mice spleen cells; type: organism-based; conditions: mouse

Q: Which Increase [1] does the source give for `CCCCCCCCCCCCCCCCCC(=O)NCCCC[C@H](NC(=O)CC[C@@H](NC(=O)[C@H](C)NC(=O)[C@@H](C)O[C@H]1[C@H](O)[C@@H](CO)OC(O)[C@@H]1NC(C)=O)C(N)=O)C(=O)O` (stereo partly drawn) [ROMURTIDE] here?
A: 45%

Q: And the Increase [2]?
A: 67%

Q: And the Increase [3]?
A: 122%

Q: And the Release [4]?
A: 30.7%

Q: And the Increase [5]?
A: 187%

Q: And the Release [6]?
A: 31.7%

Q: What about the IR [7] of the same compound?
A: 45%

Q: Which Ratio [8] does the source give for `O=P1(N(CCCl)CCCl)NCCCO1` (stereo not drawn) [CYCLOPHOSPHAMIDE ANHYDROUS] here?
A: 2.4

Q: What does the source list for `CC(=O)N[C@H]1[C@@H](OCc2ccccc2)O[C@H](CO)[C@@H](O)[C@@H]1O[C@H](C)C(=O)N[C@@H](C)C(=O)N[C@H](CCC(=O)N[C@@H](CCCCNC(=O)/C=C/c1cccc([N+](=O)[O-])c1)C(N)=O)C(N)=O`?
A: Increase [1]: 82% and 49% and 28%; Increase [2]: 82%; Mass index [9]: -1.4% and -2.8%; Ratio [10]: 4.14; Activity [11]: 76 pg/mL; Increase [12]: 38%; Activity [13]: 103 pg/mL; Increase [3]: 191%; Activity [14]: 107 pg/mL; Activity [15]: 819 pg/mL; Activity [16]: 838 pg/mL; Release [4]: 35.7% and 31.3% and 28.5% and 23.8%; Mass index [17]: 86.1 mg/10g body weight; Increase [18]: 5.41%; Mass index [19]: 43.5 mg/10g body weight; Mass index [20]: 42.8 mg/10g body weight; Activity [21]: 117 pg/mL; Activity [22]: 918 pg/mL; Activity [23]: 786 pg/mL; Increase [24]: 27.3%; Ratio [25]: 3.18; Ratio [8]: 4.47; Increase [26]: 15%; Activity [27]: 725 pg/mL; Increase [28]: 75%; Mass index [29]: 53%; Activity [30]: 988 pg/mL; Activity [31]: 94.8 pg/mL; Activity [32]: 132 pg/mL; IR [7]: 71%; Increase [33]: 7.8%; Mass index [34]: 6%; Activity [35]: 60 pg/mL; Activity [36]: 800 pg/mL; Mass index [37]: 59.9 mg/10g body weight
